# sPLA2-III inh – Inhibits HGIII-sPLA2 liposome hydrolysis, primary screen; QFRET BODIPY PC-A2 liposome hydrolysis, fluorescence; Q9NZ20; 370,000 tested, 0.56% active; inhibition, % at 12.2 µM;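 active = inhibition above mean plus 3 SD of compounds lying within the high and low control bounds, cut at about 19% in these data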;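 note: 0% = median of test compound wells and 100% = no enzyme DMSO wells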
# Target sequence (Q9NZ20 whole entry, looked up): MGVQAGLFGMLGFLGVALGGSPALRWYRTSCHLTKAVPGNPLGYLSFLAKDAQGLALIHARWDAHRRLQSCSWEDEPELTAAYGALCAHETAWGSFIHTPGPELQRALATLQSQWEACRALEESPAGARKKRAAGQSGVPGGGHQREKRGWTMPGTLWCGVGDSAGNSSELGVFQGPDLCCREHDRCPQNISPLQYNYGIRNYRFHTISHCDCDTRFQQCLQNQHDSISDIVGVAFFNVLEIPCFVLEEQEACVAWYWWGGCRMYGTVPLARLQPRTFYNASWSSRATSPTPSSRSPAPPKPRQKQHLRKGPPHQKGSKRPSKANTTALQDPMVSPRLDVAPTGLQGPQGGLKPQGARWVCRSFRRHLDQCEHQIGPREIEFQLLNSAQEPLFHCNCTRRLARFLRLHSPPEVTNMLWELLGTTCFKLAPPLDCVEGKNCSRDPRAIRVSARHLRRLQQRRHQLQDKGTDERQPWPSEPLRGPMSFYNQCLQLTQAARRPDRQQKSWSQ
# VIM-2 inhibitor – blocks Pseudomonas aeruginosa VIM-2 metallo-beta-lactamase; purified VIM-2, nitrocefin hydrolysis, epi-absorbance fluorescence; inhibition, % at 5.6 µM; 290,000 tested, 0.89% active;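 active = inhibition above the mean of all tested compounds plus 3 SD, cutoff set per screening run, cut at about 7.5% in these data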;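 note: red hydrolysis product quenches plate fluorescence so inhibitors raise well fluorescence; 0% = enzyme with DMSO and 100% = DMSO without enzyme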
# IMP-1 inh – inhibitors of Pseudomonas aeruginosa IMP-1 metallo-beta-lactamase | AID 1556 | purified IMP-1, nitrocefin hydrolysis, epi-absorbance fluorescence | inhibition, % at 5.6 µM | 290,000 tested, 0.45% active;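 active = inhibition above the mean plus 3 SD of all compounds in the same screening run, cut at about 4.5% in these data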;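 note: 0% = IMP-1 with DMSO and 100% = DMSO wells lacking enzyme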
#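 System: Purified recombinant IMP-1 metallo-beta-lactamase enzyme | Measured by: Fluorescence quenching readout, ex 480/em 530 nm | Replication: Singlicate | Incubation: 15 min preincubation plus 25 min reaction at 25 °C | Evaluation: Percent inhibition from optical density relative to buffer-blank wells | Benchmarks: DMSO with and without IMP-1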
# M18AAP inhibitor – PfM18AAP enzyme inhibition; recombinant PfM18AAP, H-Glu-NHMec fluorogenic cleavage; 290,000 tested, 1.2% active; inhibition, % at 7.35 µM; AID 1822;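 active = inhibition above the campaign mean inhibition over all tested compounds plus 3 SD, cut at about 28% in these data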;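 note: 0% = plate median of test compound wells and 100% = 2 mM ZnCl2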
# Active calls of the source: *; . = no result given. Most compounds without a hit are left out; they make up all but 2.4% or so of the library.
SMILES,sPLA2-III inh,VIM-2 inhibitor,IMP-1 inh,M18AAP inhibitor
O=C(O)c1ccccc1C(=O)N1CCc2c([nH]c3ccccc23)C1C(F)(F)F (stereo not given),5.2,10.8*,-2.1,-15.8
CCCC(=O)Nc1ccccc1NC(C)=O,-0.9,-0.6,5.3*,5.0
CC(=O)C(C)Oc1ccc2c3c(c(=O)oc2c1C)CCCC3 (stereo not given),-2.4,10.3*,-4.5,-0.2
O=C(COC(=O)CNC(=O)c1ccccc1)NC(=O)NC1CCCCC1,8.7,.,.,.
Cc1ccc(Cn2cc(/C=N/Nc3ccc([N+](=O)[O-])cn3)c3ccccc32)cc1,0.8,-1.0,-2.6,54.1*
Oc1c(Br)cc(/C=N/n2c(-c3ccccc3)n[nH]c2=S)c(Br)c1O,.,-2.6,-4.3,33.3*
Cc1cc(C)n(-c2cc(-n3nc(C)cc3C)ncn2)n1,5.3,-1.8,-1.5,-7.6
O=C(Nc1ccc(N2CCOCC2)nc1)c1cccs1,2.6,-2.3,-0.3,-2.9
COc1ccc(OC)c(/C=N\Nc2nccs2)c1,6.2,.,.,.
Cc1ccc([N+](=O)[O-])cc1NC(=S)NC(=O)C(C)(C)C,10.6,3.3,5.1*,-19.6
CN=c1scc(-c2ccccc2F)n1/N=C/c1ccc(O)c(O)c1O,18.6,-0.5,-0.2,30.7*
COc1ccc2[nH]c3c(c2c1)CCN1C(=O)C(CC(=O)NCc2cccc(C(F)(F)F)c2)C[C@H](C(=O)N2CCCCC2)[C@@]31CCc1ccccc1 (stereo not given in full),-2.4,.,.,.
CCCCCC(=O)NC1CCCCN(Cc2ccc(Cl)cc2)C1=O (stereo not given),4.5,.,.,.
NNc1ccc(Cl)nn1,0.0,-0.1,-0.1,28.6*
COc1ccc(S[C@]2(C(=O)NCCCN(C)C)CC(=O)N[C@@H]2c2ccc(OC)cc2)cc1,1.6,.,.,.
COc1ccc([C@H]2CC(=O)C=C(c3cc(C(F)(F)F)cc(C(F)(F)F)c3)C2)cc1,-5.1,.,.,.
Cc1ccn2c(Nc3ccc4c(c3)OCO4)c(-c3ccccn3)nc2c1,3.0,38.8*,-5.2,8.3
O=S(=O)(NC(=S)c1ccccc1)c1ccc(F)cc1,2.8,-1.2,-3.7,0.4
N#CC1=C(N)OC2=C(C(=O)CC(c3ccco3)C2)C1c1ccc(OCc2c(F)cccc2Cl)cc1 (stereo not given),-8.8,0.7,0.7,2.1
CCN(CC)CCN1CCN(c2cnc(C)cn2)CC1,1.6,.,.,.
O=c1[nH]nc(Sc2ncnc3sccc23)n1CCc1ccccc1,-2.5,9.7*,-4.2,-34.8
COC(=O)[C@@]12CCCCC=C1N(CCc1ccc(Cl)cc1)C(=O)[C@H]2CC(=O)NCc1cccc(C(F)(F)F)c1,-10.9,.,.,.
O=C(NCC(c1ccco1)N1CCCC1)c1cccc(S(=O)(=O)N2CCc3ccccc32)c1 (stereo not given),-4.5,.,.,.
NC1=CC(=O)c2cccc3cccc1c23,.,3.1,14.3*,11.3
O=C(COc1ccc2c3c(c(=O)oc2c1)CCC3)N1CCN(c2ccccc2)CC1,-2.4,10.6*,-3.4,0.0
SMILES,sPLA2-III inh,VIM-2 inhibitor,IMP-1 inh,M18AAP inhibitor
CCOc1nc(OCC)c2[nH]c(C(=O)O)c(Br)c2n1,-0.1,.,.,.
Cn1c(=O)c2cc(S(=O)(=O)N3CCN(Cc4ccccc4)CC3)ccc2n(C)c1=O,7.6,.,.,.
S=c1[nH]nc(-c2ccncc2)n1CC1CCCO1 (stereo not given),-3.4,11.3*,-6.2,18.9
Cc1ccnc(Nc2nc(-c3ccc(O)cc3)cs2)c1,-11.1,-1.3,1.2,8.8
CNC(=O)N(O)C1N(C)C(=O)N(Cc2ccccc2)C1(C)C (stereo not given),-0.8,-0.8,-2.7,7.2
COc1ccc(-c2nn3c(-c4ccncc4)nnc3s2)cc1OC,.,10.3*,-2.8,5.2
Cc1c(OC(C)C(=O)N[C@H](C(=O)O)c2ccccc2)ccc2c3c(c(=O)oc12)CCCC3 (stereo not given in full),-0.5,7.8*,-4.5,-10.2
NC(CSS(=O)(=O)O)=NCCC12CC3CC(CC(O)(C3)C1)C2,3.6,0.3,5.4*,17.6
COc1ccc(C(C)=O)cc1Cn1c(C)c(C(=O)NC2CC2)sc1=O,-1.5,.,.,.
O=[N+]([O-])c1ccc2c(c1)CCCO[C@]21O[C@H](CCO)C[C@H](O)[C@H]1O,2.4,.,.,.
COc1cc(CNCc2ccncc2)cc(OC)c1OC,4.4,1.4,6.1*,3.2
Cc1ccnc(NC(=O)Cc2ccc(-c3ccccc3)cc2)c1,-6.9,-2.4,11.7*,0.2
Cc1oc2c(cc(NS(=O)(=O)c3ccc(F)cc3)c3ccccc32)c1C(=O)O,-19.5,-3.3,5.8*,14.7
Cc1c(C)c2c(OCC(=O)NCC(C)C)cc3c(c2oc1=O)CCC(C)(C)O3,-2.3,-0.8,-5.0,-2.8
OCCN=Cc1c(O)[nH]c2ccccc12,6.0,-3.0,-3.4,10.5
OC(CN1CCNCC1)Cn1ccc2ccccc21 (stereo not given),.,-4.9,-3.4,0.0
COC(=O)[C@]12C[C@H](CC(=O)N3CCN(C(=O)C4CC4)CC3)C(=O)N(CCC3=CCCCC3)C1=C[C@H](C1CCCC1)O[C@@H]2C,-13.9,.,.,.
COC(=O)c1c(NC(=O)CN2CCC3(O)CCCCC3C2c2ccc(OC)cc2OC)sc(C)c1C (stereo not given),-7.9,1.1,3.7,44.1*
Cc1cnc(NC(=O)CSc2ccccc2)s1,1.4,-3.1,-1.1,3.5
CCc1ccc(NC(=O)C2CCN(S(=O)(=O)c3cnc[nH]3)CC2)cc1,-29.3,0.3,12.1*,-4.1
CCOc1ccccc1N1CSC2=C(C#N)C(c3c(OC)ccc4ccccc34)CC(=O)N2C1 (stereo not given),9.5,6.3,-1.9,37.1*
O=[N+]([O-])c1ccc(-c2cn(-c3ccccc3)c(=S)[nH]2)cc1,11.9,-1.7,-2.0,27.3
Cc1ccc(C)c(OCC(=O)Nc2ccc(N3CCOCC3)cc2)c1,2.2,3.6,-2.5,15.2
Cc1ccc(Nc2c(-c3ccccn3)nc3cc(C)ccn23)cc1,2.3,8.3*,-4.3,8.2
O=c1[nH]c(SCc2ccccc2Cl)nc2[nH]ncc12,-4.5,-2.2,-3.3,48.1*
SMILES,sPLA2-III inh,VIM-2 inhibitor,IMP-1 inh,M18AAP inhibitor
Cc1c(OC(=O)CNC(=O)OC(C)(C)C)ccc2c3c(c(=O)oc12)CCC3,-2.9,23.3*,-1.1,7.8
O=C(CSc1nnc(-c2ccco2)n1-c1ccc(Cl)cc1)Nc1ccc(S(=O)(=O)Nc2nccs2)cc1,-35.5,.,.,.
COc1cc(/C=N/NC(=O)/C(=C\c2ccc([N+](=O)[O-])cc2)NC(=O)c2ccccc2)cc(OC)c1O,-5.4,-0.9,-1.7,28.6*
O=C(NCc1ccccc1)c1cnc(Cc2c[nH]c3ccccc23)c(I)c1,-39.2,.,.,.
CCN(CC)CCCNc1nc2cc(OC)c(OC)cc2c2nc(-c3ccccc3)nn12,-3.5,4.2,-4.1,-8.9
C#CCNC(=O)C[C@H]1C[C@@]2(C(=O)OC)C(=C[C@H](C3CCCC3)O[C@@H]2C)N(CCC2=CCCCC2)C1=O,-5.0,.,.,.
O=C(COc1ccc2c3c(c(=O)oc2c1)CCC3)N1CCCC1,0.7,9.8*,-2.5,-3.5
CCOc1ccccc1NC(=O)CCNS(=O)(=O)c1ccccc1,-6.5,0.1,7.3*,-2.7
CCN1CCN(C(c2cccs2)C(C)NC(=S)NC2CCCCC2)CC1 (stereo not given),12.1,-2.6,-3.1,2.7
